Laboratory results reported in paper PMC6663923 (Acta Pharmaceutica Sinica. B, 2019).
Where two headings read alike, the source gives them in different places. Each block holds one molecule with its values, some of them ahead of it.

What was measured:
[1] = biological target: T1, recombinant LSD1 (Homo sapiens, UniProt O60341); test: LSD1 enzymatic assay; type: biochemical
[2] = biological target: T1, recombinant LSD1; test: Reversibility analysis; type: biochemical; details: 80-fold dilution
Procedure, shortened: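 Recombinant LSD1 (2.5 μg) was preincubated for 1 h with the test compound (312.5 μmol/L), a reference inhibitor (600 μmol/L) or DMSO. Aliquots were then diluted 80-fold into HRP-coupled assay solution containing substrate and coupling reagents, and residual demethylase activity was measured.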

[3] = tested on: glioma stem cells (GSCs); details: cited from earlier work

SMILES: CCCSc1nc(Sc2nc3ccccc3s2)c2nnn(CCOCCO)c2n1 [Compound 8l]
LSD1 inhibitory effect (in words) ([1]; recombinant LSD1): moderate inhibitory effect

SMILES: O=C(O)c1ccc(CN2CCC(CN[C@@H]3C[C@H]3c3ccccc3)CC2)cc1 [GSK2879552]
reversibility of LSD1 inhibition (in words) [2]: failed to recover the activity of LSD1

SMILES: NC1CC1c1cccc(OCC[C@H](NC(=O)c2ccccc2)C(=O)NCc2ccccc2)c1 (stereo partly drawn) [NCL-1]
cell viability of GSCs (in words) [3]: significantly reduced the cell viability

Continued, values first:

IC50 ([1]; read-out: LSD1 IC50, recombinant LSD1): 55 nM
SMILES: C#CCSc1nc(Sc2nnnn2-c2ccccc2)c2nnn(Cc3ccc(C(C)C)cc3)c2n1 [Compound 15x]

IC50 ([1]; LSD1 IC50, recombinant LSD1): 140 nM
SMILES: C#CCSc1nc(Sc2nnnn2-c2ccccc2)c2nnn(Cc3ccc(OC)cc3)c2n1 [Compound 15y]

IC50 ([1]; LSD1 IC50, recombinant LSD1): > 10000 nM
SMILES: OCCNc1cc(Sc2nnnn2-c2ccccc2)nc(SCc2ccccc2)n1 [Compound 22b, 2-((2-(Benzylthio)-6-((1-phenyl-1H-tetrazol-5-yl)thio)pyrimidin-4-yl)amino)ethan-1-ol]
